Active and inactive are the calls of the source. No cut-off for these calls is given here.
Experiments:
[1] = system: Plasmodium yoelii nigeriensis; test: Antimalarial activity against multidrug-resistant Plasmodium yoelii nigeriensis infected in Swiss mice (Mus musculus) assessed as suppression of parasitaemia at 48 mg/kg, peroral for 4 days relative to control; type: functional; settings: route oral
In short: (§1)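 Swiss mice of either sex (20 ± 2 g) infected intraperitoneally with 1 × 10⁶ MDR P. yoelii nigeriensis parasites on day 0. Five mice per dose group, given oral doses in groundnut oil, twice daily on days 0–3. Parasitaemia read from day-4 thin blood smears. Suppression = [(C − T)/C] × 100, with C and T the control and treated parasitaemia. 100% means no parasites seen in 50 oil-immersion fields.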

[2] = system: Plasmodium yoelii nigeriensis; test: Antimalarial activity against multidrug-resistant Plasmodium yoelii nigeriensis infected in Swiss mice (Mus musculus) assessed as suppression of parasitaemia at 96 mg/kg, perorally for 4 days relative to control; type: functional; settings: route oral; in short: as §1
[3] = system: Plasmodium yoelii nigeriensis; test: Antimalarial activity against multidrug-resistant Plasmodium yoelii nigeriensis infected in Swiss mice (Mus musculus) assessed as curated mice (Mus musculus) at 96 mg/kg, peroral for 4 days; type: functional, organism-based; parameters: dose 96 mg/kg
In short: (§2)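 Swiss mice of either sex (20 ± 2 g) inoculated intraperitoneally with 1 × 10⁶ MDR P. yoelii nigeriensis parasites on day 0. Five mice per dose group, dosed orally in groundnut oil (0.1 mL), in two divided doses daily from day 0 to 3. Thin blood smears read on day 4, then twice weekly to day 28. Mice without patent infection by day 28 counted as cured. β-Arteether was the positive control.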

[4] = Lipophilicity, log P of the compound; type: physicochemical; settings: octanol/water
[5] = system: Plasmodium yoelii nigeriensis; test: Antimalarial activity against multidrug-resistant Plasmodium yoelii nigeriensis infected in Swiss mice (Mus musculus) assessed as curated mice (Mus musculus) at 48 mg/kg, peroral for 4 days; type: functional, organism-based; parameters: dose 48 mg/kg; in short: as §2
[6] = system: Plasmodium yoelii nigeriensis; test: Antimalarial activity against multidrug-resistant Plasmodium yoelii nigeriensis infected in Swiss mice (Mus musculus) assessed as curated mice (Mus musculus) at 24 mg/kg, peroral for 4 days; type: functional, organism-based; parameters: dose 24 mg/kg; in short: as §2
[7] = system: Plasmodium yoelii nigeriensis; test: Antimalarial activity against multidrug-resistant Plasmodium yoelii nigeriensis infected in Swiss mice (Mus musculus) assessed as suppression of parasitaemia at 24 mg/kg, peroral for 4 days relative to control; type: functional; settings: route oral; in short: as §1
[8] = system: Plasmodium yoelii nigeriensis; test: Antimalarial activity against multidrug-resistant Plasmodium yoelii nigeriensis infected in Swiss mice (Mus musculus) assessed as suppression of parasitaemia at 12 mg/kg, peroral for 4 days relative to control; type: functional; settings: route oral; in short: as §1
[9] = system: Plasmodium yoelii nigeriensis; test: Antimalarial activity against multidrug-resistant Plasmodium yoelii nigeriensis infected in Swiss mice (Mus musculus) assessed as curated mice (Mus musculus) at 12 mg/kg, peroral for 4 days; type: functional, organism-based; parameters: dose 12 mg/kg; in short: as §2

## C=C(c1cccc2ccccc12)C1CCC2(CC1)COC(Nc1cccc(C(F)(F)F)c1)OO2 (stereo not given)
[1]
  Activity: 100%
[2]
  Activity: 100%
[3]
  Activity: Active
[4]
  logP: 6.51

## C=C(c1ccc2c(c1)Cc1ccccc1-2)C1CCC2(CC1)COC(Nc1ccc(OC)cc1)OO2 (stereo not given)
[5]
  Activity: inactive
[1]
  Activity: 100%
[2]
  Activity: 100%
[3]
  Activity: Active
[4]
  logP: 6.2

## C=C(c1ccc2ccccc2c1)C1CCC2(CC1)COC(Nc1ccc(C(F)(F)F)cc1)OO2 (single isomer, unassigned; more polar) [listing 1 of 2 here]
[5]
  Activity: Active
[6]
  Activity: Active
[3]
  Activity: Active

## C=C(c1ccc2ccc3ccccc3c2c1)C1CCC2(CC1)COC(Nc1cc(Cl)cc(Cl)c1)OO2 (stereo not given)
[1]
  Activity: 62.5%
[2]
  Activity: 100%
[3]
  Activity: Active
[4]
  logP: 7.7

## C=C(c1ccc2c(c1)Cc1ccccc1-2)C1CCC2(CC1)COC(Nc1ccc(Cl)cc1)OO2 (stereo not given)
[2]
  Activity: 100%
[3]
  Activity: Active
[4]
  logP: 6.88

## C=C(c1cccc2ccccc12)C1CCC2(CC1)COC(Nc1cc(Cl)cc(Cl)c1)OO2 (stereo not given)
[1]
  Activity: 100%
[2]
  Activity: 100%
[3]
  Activity: Active
[4]
  logP: 6.71

## C=C(c1ccc2ccc3ccccc3c2c1)C1CCC2(CC1)COC(Nc1ccc(C(F)(F)F)cc1)OO2 (stereo not given)
[5]
  Activity: inactive
[1]
  Activity: 82.22%
[2]
  Activity: 100%
[3]
  Activity: Active
[4]
  logP: 7.51

## C=C(c1ccc2ccccc2c1)C1CCC2(CC1)COC(Nc1ccc(C)cc1)OO2 (stereo not given)
[1]
  Activity: 100%
[2]
  Activity: 100%
[3]
  Activity: Active
[4]
  logP: 6.08

## C=C(c1ccc2c(c1)Cc1ccccc1-2)C1CCC2(CC1)COC(Nc1ccc(F)cc1)OO2 (stereo not given)
[1]
  Activity: 100%
[2]
  Activity: 100%
[3]
  Activity: Active
[4]
  logP: 6.48

## C=C(c1ccc2c(c1)Cc1ccccc1-2)C1CCC2(CC1)COC(Nc1ccc(C)cc1)OO2 (stereo not given)
[1]
  Activity: 100%
[2]
  Activity: 100%
[3]
  Activity: Active
[4]
  logP: 6.81

## C=C(c1ccc2ccccc2c1)C1CCC2(CC1)COC(Nc1cccc(C(F)(F)F)c1)OO2 (stereo not given)
[1]
  Activity: 100%
[2]
  Activity: 100%
[3]
  Activity: Active
[4]
  logP: 6.51

## C=C(c1ccc2ccccc2c1)C1CCC2(CC1)COC(Nc1cc(Cl)cc(Cl)c1)OO2 (stereo not given)
[1]
  Activity: 100%
[2]
  Activity: 100%
[3]
  Activity: Active
[4]
  logP: 6.71

## C=C(c1ccc2ccc3ccccc3c2c1)C1CCC2(CC1)COC(Nc1ccc(OC)cc1)OO2 (stereo not given)
[1]
  Activity: 100%
[2]
  Activity: 100%
[3]
  Activity: Active
[4]
  logP: 6.46

## C=C(c1ccc2ccccc2c1)C1CCC2(CC1)COC(Nc1ccc(C(F)(F)F)cc1)OO2 (single isomer, unassigned; less polar) [listing 1 of 2 here]
[1]
  Activity: 100%
[2]
  Activity: 100%
[7]
  Activity: 100%
[8]; 12 mg/kg
  Activity: 6.25%
[4]
  logP: 6.51

## C=C(c1ccc2ccc3ccccc3c2c1)C1CCC2(CC1)COC(Nc1ccccc1)OO2 (stereo not given)
[1]
  Activity: 100%
[2]
  Activity: 100%
[7]
  Activity: 100%
[3]
  Activity: Active
[4]
  logP: 6.59

## C=C(c1cccc2ccccc12)C1CCC2(CC1)COC(Nc1ccccc1-c1ccccc1)OO2 (stereo not given)
[1]
  Activity: 100%
[2]
  Activity: 100%
[3]
  Activity: Active
[4]
  logP: 7.26

## C=C(c1cccc2ccccc12)C1CCC2(CC1)COC(Nc1ccc(OC)cc1)OO2 (stereo not given)
[1]
  Activity: 100%
[2]
  Activity: 100%
[3]
  Activity: Active
[4]
  logP: 5.46

## C=C(c1ccc2ccccc2c1)C1CCC2(CC1)COC(Nc1ccc(OC)cc1)OO2 (stereo not given)
[1]
  Activity: 100%
[2]
  Activity: 100%
[3]
  Activity: Active
[4]
  logP: 5.46

## C=C(c1ccc2ccc3ccccc3c2c1)C1CCC2(CC1)COC(Nc1ccc(C)cc1)OO2 (stereo not given)
[5]
  Activity: Active
[1]
  Activity: 100%
[2]
  Activity: 100%
[7]
  Activity: 100%
[3]
  Activity: Active
[4]
  logP: 7.07

## C=C(c1ccc2c(c1)Cc1ccccc1-2)C1CCC2(CC1)COC(Nc1ccccc1)OO2 (stereo not given)
[1]
  Activity: 100%
[2]
  Activity: 100%
[3]
  Activity: Active
[4]
  logP: 6.33

## C=C(c1ccc2ccccc2c1)C1CCC2(CC1)COC(Nc1ccc(C(F)(F)F)cc1)OO2 (single isomer, unassigned; more polar) [listing 2 of 2 here]
[8]; 12 mg/kg
  Activity: 100%

## C=C(c1ccc2ccccc2c1)C1CCC2(CC1)COC(Nc1ccccc1)OO2 (stereo not given)
[1]
  Activity: 100%
[2]
  Activity: 100%
[3]
  Activity: Active
[4]
  logP: 5.59

## C=C(c1ccc2ccc3ccccc3c2c1)C1CCC2(CC1)COC(Nc1cccc(C(F)(F)F)c1)OO2 (stereo not given)
[5]
  Activity: inactive
[1]
  Activity: 100%
[2]
  Activity: 100%
[3]
  Activity: Active
[4]
  logP: 7.51

## C=C(c1ccc2c(c1)Cc1ccccc1-2)C1CCC2(CC1)COC(Nc1cccc(C(F)(F)F)c1)OO2 (stereo not given)
[5]
  Activity: inactive
[1]
  Activity: 100%
[2]
  Activity: 100%
[3]
  Activity: Active
[4]
  logP: 7.25

## C=C(c1ccc2ccccc2c1)C1CCC2(CC1)COC(Nc1ccccc1-c1ccccc1)OO2 (stereo not given)
[1]
  Activity: 100%
[2]
  Activity: 100%
[3]
  Activity: Active
[4]
  logP: 7.26

## C=C(c1ccc2ccccc2c1)C1CCC2(CC1)COC(Nc1ccc(Cl)cc1)OO2 (stereo not given)
[5]
  Activity: Active
[1]
  Activity: 100%
[2]
  Activity: 100%
[9]
  Activity: inactive
[7]
  Activity: 100%
[6]
  Activity: inactive
[8]
  Activity: 60%
[3]
  Activity: Active
[4]
  logP: 6.15

## C=C(c1ccc2c(c1)Cc1ccccc1-2)C1CCC2(CC1)COC(Nc1cc(Cl)cc(Cl)c1)OO2 (stereo not given)
[2]
  Activity: 100%
[3]
  Activity: inactive
[4]
  logP: 7.44

## C=C(c1ccc2ccc3ccccc3c2c1)C1CCC2(CC1)COC(Nc1ccc(F)cc1)OO2 (stereo not given)
[1]
  Activity: 100%
[2]
  Activity: 100%
[3]
  Activity: Active
[4]
  logP: 6.74

## C=C(c1cccc2ccccc12)C1CCC2(CC1)COC(Nc1ccc(C)cc1)OO2 (stereo not given)
[1]
  Activity: 100%
[2]
  Activity: 100%
[4]
  logP: 6.08

## C=C(c1ccc2ccc3ccccc3c2c1)C1CCC2(CC1)COC(Nc1ccccc1-c1ccccc1)OO2 (stereo not given)
[5]
  Activity: inactive
[1]
  Activity: 74.36%
[2]
  Activity: 100%
[3]
  Activity: Active
[4]
  logP: 8.26

## C=C(c1ccc2c(c1)Cc1ccccc1-2)C1CCC2(CC1)COC(Nc1ccc(C(F)(F)F)cc1)OO2 (stereo not given)
[1]
  Activity: 100%
[2]
  Activity: 100%
[3]
  Activity: Active
[4]
  logP: 7.25

## CCO[C@H]1O[C@@H]2O[C@@]3(C)CC[C@H]4[C@H](C)CC[C@@H]([C@H]1C)[C@@]24OO3 [ARTEMOTIL]
[5]
  Activity: Active
[1]
  Activity: 100%
[7]
  Activity: 100%

## C=C(c1cccc2ccccc12)C1CCC2(CC1)COC(Nc1ccc(Cl)cc1)OO2 (stereo not given)
[1]
  Activity: 100%
[2]
  Activity: 100%
[4]
  logP: 6.15

## C=C(c1ccc2ccccc2c1)C1CCC2(CC1)COC(Nc1ccc(C(F)(F)F)cc1)OO2 (single isomer, unassigned; less polar) [listing 2 of 2 here]
[5]
  Activity: Active
[9]
  Activity: inactive
[6]
  Activity: Active
[3]
  Activity: Active

## C=C(c1cccc2ccccc12)C1CCC2(CC1)COC(Nc1ccccc1)OO2 (stereo not given)
[1]
  Activity: 100%
[2]
  Activity: 100%
[3]
  Activity: Active
[4]
  logP: 5.59

## C=C(c1cccc2ccccc12)C1CCC2(CC1)COC(Nc1ccc(C(F)(F)F)cc1)OO2 (stereo not given)
[1]
  Activity: 100%
[2]
  Activity: 100%
[3]
  Activity: Active
[4]
  logP: 6.51

## C=C(c1cccc2ccccc12)C1CCC2(CC1)COC(Nc1ccc(F)cc1)OO2 (stereo not given)
[1]
  Activity: 100%
[2]
  Activity: 100%
[3]
  Activity: Active
[4]
  logP: 5.75

## C=C(c1ccc2ccc3ccccc3c2c1)C1CCC2(CC1)COC(Nc1ccc(Cl)cc1)OO2 (stereo not given)
[1]
  Activity: 76.9%
[2]
  Activity: 100%
[3]
  Activity: Active
[4]
  logP: 7.14

## C=C(c1ccc2ccccc2c1)C1CCC2(CC1)COC(Nc1ccc(F)cc1)OO2 (stereo not given)
[1]
  Activity: 100%
[2]
  Activity: 100%
[7]
  Activity: 100%
[3]
  Activity: Active
[4]
  logP: 5.75

## C=C(c1ccc2c(c1)Cc1ccccc1-2)C1CCC2(CC1)COC(Nc1ccccc1-c1ccccc1)OO2 (stereo not given)
[2]
  Activity: 100%
[3]
  Activity: inactive
[4]
  logP: 8

Reference: ChEMBL document CHEMBL1275344, “Synthesis and antimalarial assessment of a new series of orally active amino-functionalized spiro 1,2,4-trioxanes” (J Med Chem, 2010)
